Assay [1] has as its system Human immunodeficiency virus 1. As to the kind of experiment: Antiviral activity against HIV1 CXCR4-tropic strain HxB2 infected in human 293T cells at 400 uM after 48 hrs by neutralization assay. The format is functional, organism-based. Summed up:
(§1)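 Env-pseudotyped virus made by transfecting 293T cells with SG3denv plus an HIV-1 env plasmid. Medium changed at 24 h, supernatant harvested at 48 h, 0.45 μm filtered, stored at −80 °C. Two-fold serial inhibitor dilutions mixed with virus, then TZM-bl cells added. Incubated at 37 °C, 5% CO₂, fresh medium at 24 h. Luciferase read after lysis at 48 h post-infection. Single round. Tested up to 400 μM.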

For assay [2], the system named is Human immunodeficiency virus 1. As to the kind of experiment: Antiviral activity against HIV1 JRCSF infected in human 293T cells after 48 hrs by neutralization assay. The format is functional, cell-based. The settings on record: Human immunodeficiency virus 1, JRCSF ISOLATE, HEK-293T. The procedure, abridged: as §1
Assay [3] relates to Human immunodeficiency virus 1. As to the kind of experiment: Antiviral activity against HIV1 dual CXCR4/CCR5-tropic strain 89.6 infected in human 293T cells after 48 hrs by neutralization assay. The format is functional, organism-based. Conditions: Human immunodeficiency virus 1, 89.6, HEK-293T; call rule not given here. Summed up:
as §1

In assay [4] the test system is Human immunodeficiency virus 1. Kind of assay: Antiviral activity against HIV1 NL4-3 infected in human 293T cells after 48 hrs by neutralization assay. The format is functional, organism-based. Conditions: Human immunodeficiency virus 1, NL4-3, HEK-293T. Summed up: as §1
Assay [5] relates to Human immunodeficiency virus 1. As to the kind of experiment: Antiviral activity against HIV1 CCR5-tropic strain YU2 infected in human 293T cells at 400 uM after 48 hrs by neutralization assay. The format is functional, cell-based, isolate YU2. Summed up: as §1

Our source for the IC50 values is ChEMBL document CHEMBL3774382, “Design and synthesis of small molecule-sulfotyrosine mimetics that inhibit HIV-1 entry” (Bioorg Med Chem, 2016).

For the compound `CC1=NN(c2nc(C(F)(F)F)cs2)C(=O)/C1=N\Nc1ccc2c(S(=O)(=O)O)cc(S(=O)(=O)O)cc2c1`, the IC50 entry in assay [1] is “Not Active”; in assay [2], 83.3 µM; in assay [3], 79.7 µM; in assay [4] it was 80.1 µM; in assay [5], “Not Active”.

Broadly, the IC50 is the concentration needed to halve the response being measured. The low end stands for higher potency, the high end for lower potency.
